Screening data from PubChem.
WT yeast gro inh = growth inhibition of WT yeast, mitochondrial fusion screen; mitochondrial fusion phenotypic screen, WT strain; inhibition, % at 10 µM; actives 2.1% (n = 190,000); AID 1362; in the data active = inhibition above about 58%; tested in S. cerevisiae
Beta cell apopt = blocks beta cell apoptosis | protection from apoptosis, % (concentration not given with the values) | actives 0.8% (n = 300,000) | INS-1E cytokine-induced death, ATP luminescence, 48 h; percent of positive-control rescue, neutral wells zero;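 active = Every replicate reaches about 75%, or at least half do and their mean reaches it too, limit read from the data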;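 also: higher means more ATP so stronger rescue from cytokine killing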
T cruzi inh = blocks replication of Trypanosoma cruzi. inhibition, % (concentration not given with the values). actives 1.4% (n = 300,000). T. cruzi beta-gal in NIH3T3, luminescence, 90 h;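 active = mean inhibition across valid replicates above about 55%, limit read from the data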;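 also: signal also drops with host cell toxicity which is not excluded here; higher percent means less beta-gal luminescence so fewer parasites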
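Incubation – ≥90 h infection period, 3 h prior cell attachment · System – NIH/3T3 fibroblasts plus reporter T. cruzi · Doses – compound pinned at 50 nL/well, DMSO · Read-out basis – percent inhibition of parasite-derived β-gal signal · Signal – luminescent β-galactosidase signal after 60 min lysis · Also added – 5000 T. cruzi trypomastigotes/well · Medium – Low-serum DMEM with 2% FBS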
Mot1-301 SUMO = inhibitors of SUMOylation pathway: yeast Mot1-301 growth rescue | growth rescue, % at 18.8 µM | S. cerevisiae Mot1-301 growth rescue, ATP luminescence, 38.5C; percent above DMSO median, 100 means doubled | AID 2716 | actives 1% (n = 320,000);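 active = every valid replicate shows activation above 250% relative to neutral control wells; inactive = the rest, any valid replicate at or below 250%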
CSC inhib = blocks cancer stem cells; AID 2717; cancer stem cell-like cells viability, luminescence; actives 1.1% (n = 300,000); inhibition, % at 7.5 µM; in the data active = inhibition above about 75%; tested in HMLE shEcad cells
Efflux pump inh = blocks antifungal efflux pumps in multiplex yeast assay; S. cerevisiae Candida pump triplex, Nile Red efflux; inhibition, % at 10 µM; actives 0.44% (n = 330,000);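 active = plate passing quality check with inhibition over a set limit, or well fluorescence over plate mean plus 4 SD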;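 also: Nile Red retained in pooled yeast measured as flow cytometry median fluorescence; higher means more Nile Red kept so more efflux inhibition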
Cmpd fluor yeast = flagged as fluorescent in efflux inhibitor counter-screen | AID 588517 | actives 4% (n = 1,700) | shares compounds with Efflux pump inh | fluorescence ratio to DMSO, % at 10 µM | S. cerevisiae AD/pABC3, compound fluorescence, flow cytometry;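 active = fluorescence ratio to DMSO above its plate's cutoff, the plate mean ratio plus 5 SD, cut at about 210% in these data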;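 also: unstained yeast with no Nile Red so the signal is compound autofluorescence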
Mdr1 pump inh = inhibitors of Candida albicans Mdr1 efflux pump. shares compounds with Efflux pump inh. S. cerevisiae AD/CaMDR1, Nile Red efflux, flow cytometry. inhibition, % at 10 µM. actives 1% (n = 1,700). AID 588518; in the data active = inhibition above about 26%;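 also: higher means more Nile Red retained so more efflux inhibition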
CaCdr2 efflux inh = blocks the Candida albicans Cdr2 efflux pump in yeast. shares compounds with Efflux pump inh. S. cerevisiae AD/CaCDR2, Nile Red retention, flow cytometry. Nile Red retention ratio vs DMSO, % at 10 µM. actives 4% (n = 1,700); in the data active = Nile Red retention ratio vs DMSO above about 190%;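 also: higher ratio means more blocking of Cdr2 efflux of the dye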
CaCdr1 efflux inh = inhibitors of Candida albicans Cdr1 efflux pump; shares compounds with Efflux pump inh; S. cerevisiae AD/CaCDR1, Nile Red efflux, flow cytometry; inhibition, % at 10 µM; actives 1% (n = 1,700); AID 588522;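 active = inhibition above the screen-wide mean plus twice its standard deviation, cut at about 32% in these data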
A number is an active result. An excerpt weighted towards active compounds, which were near 4.8% of everything screened.

What do the screens show for `CCOc1ccc(NC(=O)c2sc3nc(C)nc(N4CCOCC4)c3c2C)cc1`?
Beta cell apopt: inactive; T cruzi inh: inactive; Mot1-301 SUMO: inactive; CSC inhib: inactive; Efflux pump inh: inactive

How did CC(=O)c1cc(C#N)c(N2CCCC2)nc1C do in these assays?
WT yeast gro inh: inactive; Beta cell apopt: inactive; T cruzi inh: inactive; Mot1-301 SUMO: inactive; Efflux pump inh: inactive

Results for COC(=O)C(CC(C)C)NC(=O)C(Cc1ccccc1)NC(=O)C1CCCN1C(=O)OC(C)(C)C (stereo not given) ?
WT yeast gro inh: inactive; Beta cell apopt: inactive; T cruzi inh: inactive; Mot1-301 SUMO: inactive; CSC inhib: inactive; Efflux pump inh: inactive

How did COc1ccc(CC(=O)NNC(=O)COc2ccc(C)cc2)cc1S(=O)(=O)N1CCOCC1 do in these assays?
Beta cell apopt: inactive; T cruzi inh: inactive; Mot1-301 SUMO: inactive; CSC inhib: inactive; Efflux pump inh: inactive

Results for Cc1ccc(NC(=S)N(Cc2cccs2)Cc2cc3cccc(C)c3[nH]c2=O)cc1 ?
WT yeast gro inh: inactive; Beta cell apopt: inactive; T cruzi inh: inactive; Mot1-301 SUMO: inactive; CSC inhib: inactive; Efflux pump inh: 8.9; Cmpd fluor yeast: inactive; Mdr1 pump inh: inactive; CaCdr2 efflux inh: inactive; CaCdr1 efflux inh: inactive

How did COCCCn1c(=S)[nH]c2ccc(N3CCOCC3)cc2c1=O do in these assays?
WT yeast gro inh: inactive; Beta cell apopt: inactive; T cruzi inh: inactive; Mot1-301 SUMO: inactive; CSC inhib: inactive; Efflux pump inh: 1.4; Cmpd fluor yeast: inactive; Mdr1 pump inh: inactive; CaCdr2 efflux inh: inactive; CaCdr1 efflux inh: inactive

How did CC1CC1C(=O)N(C)CC(=O)Nc1ccccc1Br (stereo not given) do in these assays?
Beta cell apopt: inactive; Mot1-301 SUMO: inactive; CSC inhib: inactive; Efflux pump inh: inactive

Results for CCCCCCCN=CC1=C(O)CC(c2ccccc2)CC1=O (stereo not given) ?
WT yeast gro inh: inactive; Beta cell apopt: inactive; T cruzi inh: inactive; Mot1-301 SUMO: inactive; CSC inhib: inactive; Efflux pump inh: inactive

How did CCC(Sc1nc2ccccc2[nH]1)C(=O)Nc1ccc(NC(C)=O)cc1 (stereo not given) do in these assays?
WT yeast gro inh: inactive; Beta cell apopt: inactive; T cruzi inh: inactive; Mot1-301 SUMO: inactive; CSC inhib: inactive; Efflux pump inh: 0.7; Cmpd fluor yeast: inactive; Mdr1 pump inh: inactive; CaCdr2 efflux inh: inactive; CaCdr1 efflux inh: inactive

Results for O=C(N/N=C(\c1ccccc1)c1cccnc1)c1ccc(O)cc1 ?
Beta cell apopt: inactive; T cruzi inh: inactive; Mot1-301 SUMO: inactive; CSC inhib: inactive; Efflux pump inh: inactive

How did COc1ccc(-c2sc3cc(OC)ccc3c2-c2ccc(OCCN3CCOCC3)cc2)cc1 do in these assays?
Efflux pump inh: inactive; Cmpd fluor yeast: inactive; Mdr1 pump inh: inactive; CaCdr2 efflux inh: inactive; CaCdr1 efflux inh: inactive

How did C#CC[N+](C)(C)CCCCCCCCCCCC do in these assays?
WT yeast gro inh: 78; Beta cell apopt: 101; T cruzi inh: inactive; Mot1-301 SUMO: inactive; CSC inhib: inactive; Efflux pump inh: 1.0; Cmpd fluor yeast: inactive; Mdr1 pump inh: inactive; CaCdr2 efflux inh: 495; CaCdr1 efflux inh: inactive

How did CCOc1cc(C2C3=C(CCCC3=O)Nc3nc(C(=O)OC)nn32)ccc1OC (stereo not given) do in these assays?
WT yeast gro inh: inactive; Beta cell apopt: inactive; T cruzi inh: inactive; Mot1-301 SUMO: inactive; CSC inhib: inactive; Efflux pump inh: 1.4; Cmpd fluor yeast: inactive; Mdr1 pump inh: inactive; CaCdr2 efflux inh: inactive; CaCdr1 efflux inh: inactive

What do the screens show for `O=C(NCC1CCCO1)c1ccc(Br)c(S(=O)(=O)N2CCOCC2)c1` (stereo not given)?
Beta cell apopt: inactive; Mot1-301 SUMO: inactive; Efflux pump inh: 24.2; Cmpd fluor yeast: inactive; Mdr1 pump inh: inactive; CaCdr2 efflux inh: inactive; CaCdr1 efflux inh: inactive

What do the screens show for `COc1ccc(C)cc1NC(=O)C1CC(=O)OC12CCCCC2` (stereo not given)?
WT yeast gro inh: inactive; Beta cell apopt: inactive; T cruzi inh: inactive; Mot1-301 SUMO: inactive; CSC inhib: inactive; Efflux pump inh: 1.3; Cmpd fluor yeast: inactive; Mdr1 pump inh: inactive; CaCdr2 efflux inh: inactive; CaCdr1 efflux inh: inactive

What do the screens show for `Nc1nonc1-n1nnc(C(=O)N/N=C/c2ccccc2)c1CSc1ccccc1`?
Beta cell apopt: inactive; T cruzi inh: inactive; Mot1-301 SUMO: inactive; CSC inhib: inactive; Efflux pump inh: inactive; Cmpd fluor yeast: inactive; Mdr1 pump inh: inactive; CaCdr2 efflux inh: inactive; CaCdr1 efflux inh: inactive

Results for Cc1ccccc1S(=O)(=O)Nc1ncnc2scc(-c3ccccc3)c12 ?
WT yeast gro inh: inactive; Beta cell apopt: inactive; T cruzi inh: inactive; Mot1-301 SUMO: inactive; CSC inhib: inactive; Efflux pump inh: 11; Cmpd fluor yeast: inactive; Mdr1 pump inh: inactive; CaCdr2 efflux inh: inactive; CaCdr1 efflux inh: inactive

Results for O=C1CCCN1CCCNc1ccc2nnc(CCC(=O)N3CCN(c4ccccc4)CC3)n2n1 ?
Beta cell apopt: inactive; T cruzi inh: inactive; Mot1-301 SUMO: inactive; CSC inhib: inactive; Efflux pump inh: 1.3; Cmpd fluor yeast: inactive; Mdr1 pump inh: inactive; CaCdr2 efflux inh: inactive; CaCdr1 efflux inh: inactive

Results for COc1ccc(-c2sc3cc4c(cc3c2-c2ccc(OCCN3CCCCC3)cc2)OCO4)cc1 ?
Efflux pump inh: inactive; Cmpd fluor yeast: inactive; Mdr1 pump inh: inactive; CaCdr2 efflux inh: inactive; CaCdr1 efflux inh: inactive

Results for CN1CCN(C(=O)CSc2ccc(C(F)(F)F)cc2[N+](=O)[O-])CC1 ?
WT yeast gro inh: inactive; Beta cell apopt: inactive; T cruzi inh: inactive; Mot1-301 SUMO: inactive; CSC inhib: inactive; Efflux pump inh: 14; Cmpd fluor yeast: inactive; Mdr1 pump inh: inactive; CaCdr2 efflux inh: inactive; CaCdr1 efflux inh: inactive

How did O=[N+]([O-])c1ccc2nc(Cl)nc(-c3ccccc3)c2c1 do in these assays?
Beta cell apopt: inactive; T cruzi inh: inactive; Mot1-301 SUMO: inactive; CSC inhib: inactive; Efflux pump inh: inactive

How did COc1ccc(S(=O)(=O)N2CCCCC2)cc1NC(=O)c1ccc(CS(C)(=O)=O)cc1 do in these assays?
Beta cell apopt: inactive; Mot1-301 SUMO: inactive; CSC inhib: inactive; Efflux pump inh: 1.1; Cmpd fluor yeast: inactive; Mdr1 pump inh: inactive; CaCdr2 efflux inh: inactive; CaCdr1 efflux inh: inactive
